Three compounds from ChEMBL document CHEMBL1137302 (J Med Chem, 2006) can be followed below.

Series [1] addresses T1, D(2) dopamine receptor (Homo sapiens, UniProt P14416). Put plainly: Binding affinity to human D2S receptor.
The target of series [2] is D(3) dopamine receptor (Homo sapiens) (UniProt P35462). Put plainly: Agonist activity at human D3 receptor in HEK293 cells coexpressing G-alpha-qo5 by FLIPR upto 10 uM. Format: functional, cell-based.
For series [3], the species on record is Mustela putorius furo. Description: Induction of emesis in ferret. Format: functional, organism-based.
Series [4] is filed under the species Mustela putorius furo. Put plainly: Induction of nausea in ferret. Format: functional, organism-based.
Series [5] deals with T2, D(4) dopamine receptor (Rattus norvegicus, UniProt P30729).
T2 sequence (P30729 whole entry): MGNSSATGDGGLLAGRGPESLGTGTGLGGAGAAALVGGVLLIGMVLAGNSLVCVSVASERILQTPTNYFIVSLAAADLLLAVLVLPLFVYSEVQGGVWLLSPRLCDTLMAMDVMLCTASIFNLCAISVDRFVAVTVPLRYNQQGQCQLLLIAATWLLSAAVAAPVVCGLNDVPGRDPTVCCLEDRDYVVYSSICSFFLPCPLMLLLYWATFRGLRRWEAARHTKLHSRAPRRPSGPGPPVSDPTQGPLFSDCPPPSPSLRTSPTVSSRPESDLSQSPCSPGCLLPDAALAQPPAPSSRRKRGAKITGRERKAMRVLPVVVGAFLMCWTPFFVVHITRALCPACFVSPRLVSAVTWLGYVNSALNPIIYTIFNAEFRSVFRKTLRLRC
Description: Agonist activity at rat D4 receptor in HEK293 cells coexpressing G-alpha-qo5 by FLIPR. Format: functional, cell-based.

Series [6] deals with T3, D(4) dopamine receptor (Rattus norvegicus) (UniProt P30729).
T3 sequence (whole entry): T2 sequence (P30729 whole entry)
Put plainly: Agonist activity at rat D4 receptor in HEK293 cells co-expressing Galphaqo5 by FLIPR relative to dopamine. The class given is functional, cell-based.

For series [7], the target named is T1, D(2) dopamine receptor. Description: Agonist activity at human D2 receptor in HEK293 cells coexpressing G-alpha-qo5 by FLIPR relative to dopamine upto 10 uM. Format: functional, cell-based. In short, it runs like this: (§1)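 Ca2+ flux by FLIPR in HEK cells cotransfected with the D2 receptor (human, ferret or rat) plus chimeric G protein Gqo5.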
For series [8], the target named is D(2) dopamine receptor (Rattus norvegicus) (UniProt P61169). Put plainly: Agonist activity at rat D2 receptor in HEK293 cells coexpressing G-alpha-qo5 by FLIPR relative to dopamine upto 10 uM. The class given is functional, cell-based. In outline:
as §1

Series [9] addresses T4, D(4) dopamine receptor (Homo sapiens) (UniProt P21917).
T4 sequence (whole entry): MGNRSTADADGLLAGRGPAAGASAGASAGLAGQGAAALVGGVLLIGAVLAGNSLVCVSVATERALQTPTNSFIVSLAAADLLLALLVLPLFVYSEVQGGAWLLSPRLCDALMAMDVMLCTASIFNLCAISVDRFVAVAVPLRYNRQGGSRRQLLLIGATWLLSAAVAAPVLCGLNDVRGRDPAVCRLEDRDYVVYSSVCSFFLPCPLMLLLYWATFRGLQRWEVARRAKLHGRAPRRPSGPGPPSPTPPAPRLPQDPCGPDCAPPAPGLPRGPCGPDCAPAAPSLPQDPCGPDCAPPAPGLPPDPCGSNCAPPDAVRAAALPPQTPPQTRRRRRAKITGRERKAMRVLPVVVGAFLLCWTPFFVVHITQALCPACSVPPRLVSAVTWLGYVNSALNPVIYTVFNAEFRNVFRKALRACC
Description: Activity at human D4.4 receptor in HEK293 cells co-expressing Galphaqo5 by FLIPR. The class given is functional, cell-based.

In series [10] the target is T1, D(2) dopamine receptor. Put plainly: Displacement of [125I]7-OH-PIPAT from human D2L receptor expressed in HEK293 cell membrane. Format: cell membranes. Background: In a radioligand displacement assay an active substance lowers the binding of a labelled ligand.
In series [11] the target is T5, D(4) dopamine receptor (Homo sapiens, UniProt P21917).
T5 sequence (P21917 whole entry): T4 sequence (whole entry)
Put plainly: Displacement of [3H]A369508 from human D4 receptor expressed in HEK293 cell membrane. Format: cell membranes.

Series [12] deals with Phosphodiesterase 1 (Homo sapiens) (UniProt P54750+Q01064+Q14123). Description: Activity at PDE1 at 10 uM. Format: protein assay. In outline:
(§2)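 Broad selectivity panel (over 70 receptors, ion channels and neuronal receptors, PDE1-6 included) run at a single 10 µM concentration.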

Series [13] has as its target cGMP-dependent 3',5'-cyclic phosphodiesterase (Homo sapiens) (UniProt O00408). Description: Activity at PDE2 at 10 uM. In outline: as §2
The target of series [14] is Phosphodiesterase 3 (Homo sapiens) (UniProt Q14432+Q13370). Put plainly: Activity at PDE3 at 10 uM. The class given is protein assay. In short, it runs like this:
as §2

Series [15] has as its target Phosphodiesterase 4 (Homo sapiens) (UniProt P27815+Q08499+Q07343+Q08493). Description: Activity at PDE4 at 10 uM. The class given is protein assay. In outline:
as §2

For series [16], the target named is cGMP-specific 3',5'-cyclic phosphodiesterase (Homo sapiens) (UniProt O76074). Put plainly: Activity at PDE5 at 10 uM. In short, it runs like this:
as §2

Series [17] has as its target Phosphodiesterase 6 (Homo sapiens) (UniProt Q13956+P18545+P35913+O43924+P16499+P51160). Put plainly: Activity at PDE6 at 10 uM. Format: protein assay. In short, it runs like this:
as §2

Series [18] concerns Rattus norvegicus. Put plainly: Proerectile activity in rat measured as incidence of penile erection at 0.3 umol/kg, sc. Format: functional. In outline:
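Conscious male rats were given a single subcutaneous injection and observed for penile erections over the following 60 min. The read-out was the incidence of erections, expressed as % of animals ± SEM (n = 12–32 animals per group), with significance tested against controls. The value is the maximal incidence at the maximally effective dose.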

In series [19] the target is T5, D(4) dopamine receptor. Put plainly: Agonist activity at human D4.4 receptor in HEK293 cells coexpressing G-alpha-qo5 by FLIPR. Format: functional, cell-based.
Series [20] can be described thus: Bioavailability in Sprague-Dawley rat at 1 mg/kg, po. Format: ADME, organism-based. The conditions noted are these: in vivo. In outline:
(§3)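 Single 1 mg/kg dose given iv, sc or orally to Sprague-Dawley rats, dogs and monkeys; plasma concentrations followed over time (mean ± SEM, n = 3). Cmax, AUC, half-life, clearance and bioavailability calculated from the curves.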

A short description of series [21]: Bioavailability in Sprague-Dawley rat at 1 mg/kg, sc. Format: ADME, organism-based. The conditions noted are these: in vivo. In outline: as §3
Series [22] in a line: Half life in Sprague-Dawley rat at 1 mg/kg, sc. The class given is ADME, organism-based. Set-up: dose 1 mg/kg, route subcutaneous. The conditions noted are these: in vivo. In short, it runs like this: as §3
A short description of series [23]: Half life in Sprague-Dawley rat at 1 mg/kg, po. To be noted: in vivo. Further details: dose 1 mg/kg, route oral. The class given is ADME, organism-based. In short, it runs like this: as §3
Series [24] can be described thus: Oral bioavailability in rat. Format: ADME, organism-based. The conditions noted are these: in vivo. In outline:
as §3

The nature of series [25]: Oral bioavailability in dog. Format: ADME, organism-based, Canis lupus familiaris. The conditions noted are these: in vivo. In outline: as §3
Series [26] in a line: Oral bioavailability in monkey. The conditions noted are these: rhesus monkey, in vivo. Format: ADME, organism-based, Macaca mulatta. In short, it runs like this:
as §3

The target in series [27] is hERG (Homo sapiens, UniProt Q12809). Description: Blockade of current at hERG expressed in HEK293 cells at 3 ug/mL. To be noted: HEK293 cells that express hERG. The class given is cell-based. In outline:
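hERG stably expressed in HEK293 cells; whole-cell voltage clamp. Pipette: K aspartate/KCl/EGTA/MgATP, pH 7.3. Bath: NaCl-based HEPES, pH 7.4. Compound dissolved in DMSO (≤0.1%), one concentration per cell. Steps to -25 to +50 mV for 3 s, then -50 mV for 4 s, from -80 mV every 15 s; tail current measured against DMSO vehicle.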
A general note: Block of hERG is tested as a sign of cardiac risk.

The nature of series [28]: Effect on canine cardiac Purkinje fiber repolarization measured as prolongation of action potential duration at 1.6 ug/mL. The class given is functional, Canis lupus familiaris. In short, it runs like this: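 Canine Purkinje fibres impaled with 3 M KCl microelectrodes after at least 30 min equilibration under stimulation. Bath: 131 mM NaCl, 18 mM NaHCO3, 4 mM KCl, 2 mM CaCl2. Baseline APD90 recorded at BCL 2 s, 800 and 400 ms. Each fibre then received two ascending concentrations, each with 25 min equilibration and re-recording at all three rates.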

In series [29] the target is T1, D(2) dopamine receptor. Put plainly: Agonist activity at human D2 receptor in HEK293 cells coexpressing G-alpha-qo5 by FLIPR. The class given is functional, cell-based.
For series [30], the target named is T5, D(4) dopamine receptor. Put plainly: Displacement of [3H]spiperone from human D4 receptor expressed in HEK293 cell membrane. The class given is cell membranes.
Series [31] relates to Rattus norvegicus. Put plainly: Proerectile activity in rat measured as incidence of penile erection at 0.03 umol/kg, sc. The class given is functional. In outline:
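Conscious male rats dosed subcutaneously. Penile erection incidence scored over 60 min after injection; values are % ± SEM, with significance tested against control.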

Series [32] has as its target T1, D(2) dopamine receptor. Put plainly: Binding affinity at human D2L receptor by displacement of [125I]-7-OH-PIPAT in membranes.

pEC50, pKi: −log10 of the molar value. The source made the active and inactive calls.

T1 sequence (P14416 whole entry): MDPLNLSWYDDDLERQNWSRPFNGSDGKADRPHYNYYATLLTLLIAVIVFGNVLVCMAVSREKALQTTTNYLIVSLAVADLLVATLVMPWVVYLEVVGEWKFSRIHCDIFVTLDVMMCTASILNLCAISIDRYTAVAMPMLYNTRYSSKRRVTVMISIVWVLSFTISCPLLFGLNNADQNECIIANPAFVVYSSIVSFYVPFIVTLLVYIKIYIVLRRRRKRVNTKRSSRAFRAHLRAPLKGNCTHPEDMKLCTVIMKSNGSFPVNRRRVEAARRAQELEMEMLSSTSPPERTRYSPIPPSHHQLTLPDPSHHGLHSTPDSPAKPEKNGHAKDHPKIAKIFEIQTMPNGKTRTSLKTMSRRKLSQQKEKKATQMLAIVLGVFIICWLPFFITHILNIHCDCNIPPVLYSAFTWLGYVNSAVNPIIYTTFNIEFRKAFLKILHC
Chain of D(2) dopamine receptor (Rattus norvegicus) (P61169 whole entry): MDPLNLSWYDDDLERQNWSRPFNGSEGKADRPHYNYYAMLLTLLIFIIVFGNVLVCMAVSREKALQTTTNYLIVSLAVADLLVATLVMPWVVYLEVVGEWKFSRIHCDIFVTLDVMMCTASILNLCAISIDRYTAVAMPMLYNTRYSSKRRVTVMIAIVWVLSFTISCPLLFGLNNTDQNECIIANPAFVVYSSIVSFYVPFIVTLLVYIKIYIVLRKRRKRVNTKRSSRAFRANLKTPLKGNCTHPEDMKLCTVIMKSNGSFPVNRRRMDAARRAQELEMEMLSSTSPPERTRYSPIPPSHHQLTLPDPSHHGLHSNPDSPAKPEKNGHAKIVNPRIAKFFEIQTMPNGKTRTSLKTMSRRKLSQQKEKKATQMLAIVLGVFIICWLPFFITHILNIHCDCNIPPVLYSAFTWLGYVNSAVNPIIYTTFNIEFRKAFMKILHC
Chain of cGMP-dependent 3',5'-cyclic phosphodiesterase (Homo sapiens) (O00408 whole entry): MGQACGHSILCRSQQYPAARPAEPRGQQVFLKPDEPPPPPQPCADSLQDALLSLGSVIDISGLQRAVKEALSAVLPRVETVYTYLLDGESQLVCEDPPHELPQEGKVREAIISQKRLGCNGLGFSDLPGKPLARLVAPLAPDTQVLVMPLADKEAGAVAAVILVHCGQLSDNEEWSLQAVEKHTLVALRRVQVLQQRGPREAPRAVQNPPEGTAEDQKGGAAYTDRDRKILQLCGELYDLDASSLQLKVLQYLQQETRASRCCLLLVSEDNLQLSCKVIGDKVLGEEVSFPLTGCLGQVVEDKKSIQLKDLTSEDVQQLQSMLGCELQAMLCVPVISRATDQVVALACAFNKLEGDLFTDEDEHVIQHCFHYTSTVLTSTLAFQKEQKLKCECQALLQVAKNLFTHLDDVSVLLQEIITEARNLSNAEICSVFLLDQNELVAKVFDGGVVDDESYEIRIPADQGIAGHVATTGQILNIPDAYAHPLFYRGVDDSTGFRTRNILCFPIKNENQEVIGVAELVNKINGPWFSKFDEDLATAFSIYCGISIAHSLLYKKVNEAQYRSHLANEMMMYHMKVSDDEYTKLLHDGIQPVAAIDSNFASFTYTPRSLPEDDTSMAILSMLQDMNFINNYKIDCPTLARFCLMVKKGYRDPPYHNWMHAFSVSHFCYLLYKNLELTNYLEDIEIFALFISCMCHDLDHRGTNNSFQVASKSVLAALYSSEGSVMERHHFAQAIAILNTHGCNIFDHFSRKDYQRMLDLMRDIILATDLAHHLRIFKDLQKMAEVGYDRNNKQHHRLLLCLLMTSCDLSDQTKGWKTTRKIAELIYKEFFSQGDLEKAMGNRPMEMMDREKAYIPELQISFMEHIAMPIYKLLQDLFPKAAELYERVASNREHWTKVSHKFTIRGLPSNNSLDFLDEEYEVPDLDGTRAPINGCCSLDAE
Chain of D(3) dopamine receptor (Homo sapiens) (P35462 whole entry): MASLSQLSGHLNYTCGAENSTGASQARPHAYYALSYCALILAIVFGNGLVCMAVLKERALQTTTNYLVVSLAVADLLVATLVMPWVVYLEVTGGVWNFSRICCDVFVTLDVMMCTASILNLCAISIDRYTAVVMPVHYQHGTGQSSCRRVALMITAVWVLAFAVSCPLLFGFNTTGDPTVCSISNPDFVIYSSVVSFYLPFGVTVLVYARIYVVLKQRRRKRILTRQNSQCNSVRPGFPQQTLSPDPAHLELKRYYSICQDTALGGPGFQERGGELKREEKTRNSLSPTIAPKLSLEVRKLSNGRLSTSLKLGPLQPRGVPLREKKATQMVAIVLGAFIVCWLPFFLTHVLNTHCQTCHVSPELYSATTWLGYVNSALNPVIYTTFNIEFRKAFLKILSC
Chain of hERG (Q12809 whole entry): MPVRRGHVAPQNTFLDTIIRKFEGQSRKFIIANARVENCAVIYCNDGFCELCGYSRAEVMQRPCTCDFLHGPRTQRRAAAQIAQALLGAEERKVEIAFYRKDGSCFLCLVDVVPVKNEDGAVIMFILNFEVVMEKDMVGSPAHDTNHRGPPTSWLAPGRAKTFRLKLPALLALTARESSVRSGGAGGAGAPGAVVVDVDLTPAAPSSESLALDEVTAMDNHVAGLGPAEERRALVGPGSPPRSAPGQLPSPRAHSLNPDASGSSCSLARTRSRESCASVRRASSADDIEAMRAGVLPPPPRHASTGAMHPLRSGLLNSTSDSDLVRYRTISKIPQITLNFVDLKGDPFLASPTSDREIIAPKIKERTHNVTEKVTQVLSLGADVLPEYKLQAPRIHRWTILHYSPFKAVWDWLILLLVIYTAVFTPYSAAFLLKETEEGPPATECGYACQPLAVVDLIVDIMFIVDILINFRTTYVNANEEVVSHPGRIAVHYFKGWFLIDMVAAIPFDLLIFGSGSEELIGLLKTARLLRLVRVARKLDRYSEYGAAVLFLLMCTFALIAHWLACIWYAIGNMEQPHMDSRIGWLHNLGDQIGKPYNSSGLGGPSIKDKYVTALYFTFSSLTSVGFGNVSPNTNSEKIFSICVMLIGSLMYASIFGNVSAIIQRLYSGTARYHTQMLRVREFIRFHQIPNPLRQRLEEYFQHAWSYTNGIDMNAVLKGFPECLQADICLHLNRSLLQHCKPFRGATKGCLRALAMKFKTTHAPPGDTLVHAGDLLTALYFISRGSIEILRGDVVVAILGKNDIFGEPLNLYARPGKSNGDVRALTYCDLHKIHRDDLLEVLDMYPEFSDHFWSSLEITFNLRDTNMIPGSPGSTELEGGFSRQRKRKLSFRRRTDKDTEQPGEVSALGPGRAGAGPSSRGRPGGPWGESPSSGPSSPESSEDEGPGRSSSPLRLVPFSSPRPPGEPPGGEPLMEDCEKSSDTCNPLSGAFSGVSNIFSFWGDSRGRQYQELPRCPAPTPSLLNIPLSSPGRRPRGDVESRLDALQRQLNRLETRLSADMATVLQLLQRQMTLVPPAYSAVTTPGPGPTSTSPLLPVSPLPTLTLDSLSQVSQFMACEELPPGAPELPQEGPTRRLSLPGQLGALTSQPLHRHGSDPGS

What is called pKi is the negative decadic logarithm of the Ki, by convention in mol/L. The term pEC50 denotes −log10 of the EC50, conventionally taken in molar units. For orientation: bioavailability means the share of a dose that reaches the circulation, judged against a reference dose that is usually intravenous. What is called half-life is the time needed for the level to fall by half in the phase considered. What is called inhibition is the drop in the measured response relative to a control, in per cent. In the case of `Cc1cccc(NC(=O)CN2CCC(c3cccc[n+]3[O-])CC2)c1`, the pKi was < 5.00 in series [1], < 5.00 in [10] and 6.53 in series [11]. Moreover, the outcome in series [2], in [3], in series [4], in [7], in series [8] and in series [12] was inactive. In addition, the result in series [13], in series [14], in series [15], in series [16] and in [17] was inactive. In addition, the pEC50 in series [5] was 7.24; in series [19] it was 7.49. In series [6], this compound had an Efficacy of 80%. For the same compound, the Activity result in series [9] (filed as agonist) was “Agonist”; in [18] it was 75%; in [28] it was 12%. For the same compound, the bioavailability is 11% in series [20]; 61% in series [21]; 11% in series [24]; 70% in series [25]; 28% in [26]. In addition, the half-life in series [22] is 30 min; in series [23], 18 min. The same compound displayed an inhibition at 3 ug/mL in [27] of 44.8%.

Turning to `COc1ccccc1C1CCN(CNC(=O)c2cccc(C)c2)CC1`, the results for the pEC50 in [29] and in series [19] were < 5.00 and 6.69, respectively. The Activity entry in [9] (filed as partial agonist) was “Partial agonist”. The values for the pKi in series [10] and in series [11] were 7.57 and 8.89, respectively.

In the case of `Cc1cccc(C(=O)NCN2CCC(c3ccccn3)CC2)c1`, the pKi in series [10] is 5.46; in [30], 7.49; in [32], 5.46. The compound further had an Activity in series [31] of 83%. In series [19], this compound had a pEC50 of 8.05. Moreover, the values for the bioavailability in series [20] and in series [21] were 2% and 76%, respectively. This compound also had a half-life in [22] of 36 min.
